From ChEMBL document CHEMBL1127451, “Benzoselenazolinone derivatives designed to be glutathione peroxidase mimetics feature inhibition of cyclooxygenase/5-lipoxygenase pathways and anti-inflammatory activity” (1994)

What was measured:
[1] = In vitro glutathione peroxidase activity at 2*10e-7M using hydrogen peroxide, activity given in percentage of ebselen''s activity; type: functional
[2] = In vitro glutathione peroxidase activity at 2*10e-7M using tert-butyl hydroperoxide, activity given in percentage of ebselen''s activity; type: functional
Rattus norvegicus [3] = assay: Tested for acute anti-inflammatory activity of the antirat serum-induced edema in rats at dose of 30 mg/kg at time interval- 0.5 hr; type: functional
Outline: (§1)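 Fasted Wistar rats (200–240 g), six per group, receive drug orally in 2% gelatin. One hour later, 0.1 mL rabbit antirat serum is injected subplantar into the hind paw. Paw volume is measured by water plethysmometry at injection and at 0.5, 1, 2, 3 and 4 h. Results are percent inhibition of swelling versus vehicle-treated rats.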

Rattus norvegicus [4] = assay: Tested for acute anti-inflammatory activity of the antirat serum-induced edema in rats at dose of 30 mg/kg at time interval- 1 hr; type: functional; outline: as §1
Rattus norvegicus [5] = assay: Tested for acute anti-inflammatory activity of the antirat serum-induced edema in rats at dose of 30 mg/kg at time interval- 2 hr; type: functional; outline: as §1
Rattus norvegicus [6] = assay: Tested for acute anti-inflammatory activity of carrageenan-induced foot edema in rats at dose of 100 mg/kg at time interval- 0.5 hr; type: functional
Outline: (§2)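 Fasted Wistar rats (200–240 g), six per group, receive drug orally in 2% gelatin. One hour later, 0.1 mL 2% carrageenan in […] is injected subplantar into the hind paw. Paw volume is measured by water plethysmometry at injection and at 0.5, 1, 2, 3 and 4 h. Results are percent inhibition of swelling versus vehicle-treated rats.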

Rattus norvegicus [7] = assay: Tested for acute anti-inflammatory activity of carrageenan-induced foot edema in rats at dose of 100 mg/kg at time interval- 1 hr; type: functional; outline: as §2
Rattus norvegicus [8] = assay: Tested for acute anti-inflammatory activity of carrageenan-induced foot edema in rats at dose of 100 mg/kg at time interval- 3h; type: functional; outline: as §2
Rattus norvegicus [9] = assay: Tested for acute anti-inflammatory activity of carrageenan-induced foot edema in rats at dose of 100 mg/kg at time interval- 4 hr; type: functional; outline: as §2
Rattus norvegicus [10] = assay: Tested for acute anti-inflammatory activity of carrageenan-induced foot edema in rats at dose of 30 mg/kg at time interval- 0.5 hr; type: functional; outline: as §2
Rattus norvegicus [11] = assay: Tested for acute anti-inflammatory activity of carrageenan-induced foot edema in rats at dose of 30 mg/kg at time interval- 1 hr; type: functional; outline: as §2
Rattus norvegicus [12] = assay: Tested for acute anti-inflammatory activity of carrageenan-induced foot edema in rats at dose of 30 mg/kg at time interval- 3h; type: functional; outline: as §2
Rattus norvegicus [13] = assay: Tested for acute anti-inflammatory activity of carrageenan-induced foot edema in rats at dose of 30 mg/kg at time interval- 4 hr; type: functional; outline: as §2
Rattus norvegicus [14] = assay: Tested for acute anti-inflammatory activity of the antirat serum-induced edema in rats at dose of 30 mg/kg at time interval- 3h; type: functional; outline: as §1
Rattus norvegicus [15] = assay: Tested for acute anti-inflammatory activity of the antirat serum-induced edema in rats at dose of 30 mg/kg at time interval- 4 hr; type: functional; outline: as §1
Rattus norvegicus [16] = assay: Tested for acute anti-inflammatory activity of the antirat serum-induced edema in rats at dose of 3 mg/kg at time interval- 1 hr; type: functional; outline: as §1
Rattus norvegicus [17] = assay: Tested for acute anti-inflammatory activity of the antirat serum-induced edema in rats at dose of 3 mg/kg at time interval- 2 hr; type: functional; outline: as §1
Rattus norvegicus [18] = assay: Tested for acute anti-inflammatory activity of the antirat serum-induced edema in rats at dose of 3 mg/kg at time interval- 3h; type: functional; outline: as §1
Rattus norvegicus [19] = assay: Tested for acute anti-inflammatory activity of the antirat serum-induced edema in rats at dose of 3 mg/kg at time interval- 4 hr; type: functional; outline: as §1
Rattus norvegicus [20] = assay: Tested for acute anti-inflammatory activity of carrageenan-induced foot edema in rats at dose of 3 mg/kg at time interval- 0.5 hr; type: functional; outline: as §2
Rattus norvegicus [21] = assay: Tested for acute anti-inflammatory activity of carrageenan-induced foot edema in rats at dose of 3 mg/kg at time interval- 1 hr; type: functional; outline: as §2
Rattus norvegicus [22] = assay: Tested for acute anti-inflammatory activity of carrageenan-induced foot edema in rats at dose of 3 mg/kg at time interval- 2 hr; type: functional; outline: as §2
Rattus norvegicus [23] = assay: Tested for acute anti-inflammatory activity of carrageenan-induced foot edema in rats at dose of 3 mg/kg at time interval- 3h; type: functional; outline: as §2
Rattus norvegicus [24] = assay: Tested for acute anti-inflammatory activity of carrageenan-induced foot edema in rats at dose of 3 mg/kg at time interval- 4 hr; type: functional; outline: as §2
Rattus norvegicus [25] = assay: Tested for acute anti-inflammatory activity of the antirat serum-induced edema in rats at dose of 100 mg/kg at time interval- 0.5 hr; type: functional; outline: as §1
Rattus norvegicus [26] = assay: Tested for acute anti-inflammatory activity of the antirat serum-induced edema in rats at dose of 100 mg/kg at time interval- 1 hr; type: functional; outline: as §1
Rattus norvegicus [27] = assay: Tested for acute anti-inflammatory activity of the antirat serum-induced edema in rats at dose of 100 mg/kg at time interval- 2 hr; type: functional; outline: as §1
Rattus norvegicus [28] = assay: Tested for acute anti-inflammatory activity of the antirat serum-induced edema in rats at dose of 100 mg/kg at time interval- 3h; type: functional; outline: as §1
Rattus norvegicus [29] = assay: Tested for acute anti-inflammatory activity of the antirat serum-induced edema in rats at dose of 100 mg/kg at time interval- 4 hr; type: functional; outline: as §1
Rattus norvegicus [30] = assay: Tested for acute anti-inflammatory activity of carrageenan-induced foot edema in rats at dose of 30 mg/kg at time interval- 2 hr; type: functional; outline: as §2
Rattus norvegicus [31] = assay: Tested for acute anti-inflammatory activity of carrageenan-induced foot edema in rats at dose of 100 mg/kg at time interval- 2 hr; type: functional; outline: as §2
Rattus norvegicus [32] = assay: Tested for acute anti-inflammatory activity of the antirat serum-induced edema in rats at dose of 3 mg/kg at time interval- 0.5 hr; type: functional; outline: as §1
[33] = Inhibition of spontaneous lipid peroxidation at 10e-5 M in rat brain homogenate
[34] = Inhibition of [Fe(2+)]/ascorbate-induced lipid peroxidation at 10e-5 M in rat brain homogenate

SMILES | GSH-Px activity [1] | GSH-Px activity [2] | inhibition in vivo at 30 mg/kg (Rattus norvegicus [3]) | inhibition in vivo at 30 mg/kg (Rattus norvegicus [4]) | inhibition in vivo at 30 mg/kg (Rattus norvegicus [5]) | inhibition in vivo at 100 mg/kg (Rattus norvegicus [6]) | inhibition in vivo at 100 mg/kg (Rattus norvegicus [7]) | inhibition in vivo at 100 mg/kg (Rattus norvegicus [8]) | inhibition in vivo at 100 mg/kg (Rattus norvegicus [9]) | inhibition in vivo at 30 mg/kg (Rattus norvegicus [10]) | inhibition in vivo at 30 mg/kg (Rattus norvegicus [11]) | inhibition in vivo at 30 mg/kg (Rattus norvegicus [12]) | inhibition in vivo at 30 mg/kg (Rattus norvegicus [13]) | inhibition in vivo at 30 mg/kg (Rattus norvegicus [14]) | inhibition in vivo at 30 mg/kg (Rattus norvegicus [15]) | inhibition in vivo at 3 mg/kg (Rattus norvegicus [16]) | inhibition in vivo at 3 mg/kg (Rattus norvegicus [17]) | inhibition in vivo at 3 mg/kg (Rattus norvegicus [18]) | inhibition in vivo at 3 mg/kg (Rattus norvegicus [19]) | inhibition in vivo at 3 mg/kg (Rattus norvegicus [20]) | also measured
O=C(c1ccccc1)c1ccc2[nH]c(=O)[se]c2c1 | 0 | 0 | -9.8% | 5.3% | 25.6% | -76.2% | 9.9% | 58.5% | 55.5% | -22.2% | 14.2% | 35.6% | 26.1% | 19.7% | 25.2% | -16.7% | -10.7% | -14.1% | -1.4% | -42.9% | inhibition in vivo at 3 mg/kg (Rattus norvegicus [21]): -7.8%; inhibition in vivo at 3 mg/kg (Rattus norvegicus [22]): 27.8%; inhibition in vivo at 3 mg/kg (Rattus norvegicus [23]): 27.5%; inhibition in vivo at 3 mg/kg (Rattus norvegicus [24]): 9.6%; inhibition in vivo at 100 mg/kg (Rattus norvegicus [25]): -0.5%; inhibition in vivo at 100 mg/kg (Rattus norvegicus [26]): 6%; inhibition in vivo at 100 mg/kg (Rattus norvegicus [27]): 12.7%; inhibition in vivo at 100 mg/kg (Rattus norvegicus [28]): 18%; inhibition in vivo at 100 mg/kg (Rattus norvegicus [29]): 19.3%; inhibition in vivo at 30 mg/kg (Rattus norvegicus [30]): 31.7%; inhibition in vivo at 100 mg/kg (Rattus norvegicus [31]): 51.6%; inhibition in vivo at 3 mg/kg (Rattus norvegicus [32]): -41.8%; inhibition [33]: 0%; inhibition [34]: -3%
Nc1ccc(C(=O)c2ccccc2)cc1[Se][Se]c1cc(C(=O)c2ccccc2)ccc1N | 261 | 300 | -23.4% | -18.2% | 0.7% | -27% | 40.4% | 9.2% | 5% | -20.6% | 43.3% | 13.7% | 8.5% | -3.7% | 5.5% | -7.9% | -3.3% | 0.2% | 4.8% | -33.3% | inhibition in vivo at 3 mg/kg (Rattus norvegicus [21]): 39%; inhibition in vivo at 3 mg/kg (Rattus norvegicus [22]): 45%; inhibition in vivo at 3 mg/kg (Rattus norvegicus [23]): 32.9%; inhibition in vivo at 3 mg/kg (Rattus norvegicus [24]): 18.2%; inhibition in vivo at 100 mg/kg (Rattus norvegicus [25]): -37.5%; inhibition in vivo at 100 mg/kg (Rattus norvegicus [26]): 7.2%; inhibition in vivo at 100 mg/kg (Rattus norvegicus [27]): 4.9%; inhibition in vivo at 100 mg/kg (Rattus norvegicus [28]): -3.9%; inhibition in vivo at 100 mg/kg (Rattus norvegicus [29]): 2%; inhibition in vivo at 30 mg/kg (Rattus norvegicus [30]): 18.7%; inhibition in vivo at 100 mg/kg (Rattus norvegicus [31]): 29.2%; inhibition in vivo at 3 mg/kg (Rattus norvegicus [32]): -16.8%; inhibition [33]: 87%; inhibition [34]: 95%
